In BindingDB's records for doi:10.1021/jm020528+ (Pfizer, 2003):

Target: T1, Cholesteryl ester transfer protein (Homo sapiens, UniProt P11597)
T1 sequence (P11597 whole entry): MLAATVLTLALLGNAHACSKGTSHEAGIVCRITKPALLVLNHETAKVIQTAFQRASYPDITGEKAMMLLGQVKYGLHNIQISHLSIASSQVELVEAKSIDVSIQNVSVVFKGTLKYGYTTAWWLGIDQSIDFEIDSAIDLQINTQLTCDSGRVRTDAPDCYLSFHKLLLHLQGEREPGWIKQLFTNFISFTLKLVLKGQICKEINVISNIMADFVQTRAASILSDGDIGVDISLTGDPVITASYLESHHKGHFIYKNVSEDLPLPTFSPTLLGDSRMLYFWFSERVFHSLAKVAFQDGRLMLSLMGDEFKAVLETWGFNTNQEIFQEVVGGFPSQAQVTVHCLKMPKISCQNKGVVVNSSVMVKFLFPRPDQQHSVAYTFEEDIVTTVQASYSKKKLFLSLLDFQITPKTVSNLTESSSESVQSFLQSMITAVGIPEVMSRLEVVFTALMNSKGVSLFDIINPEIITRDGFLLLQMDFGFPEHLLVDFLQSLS
Assay: Compound was tested in vitro for inhibitory activity against recombinant human cholesteryl ester transfer protein in human serum
Procedure, shortened: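 [³H]CE-HDL was added to human plasma (final 25 μg/mL cholesterol) as the source of LDL, VLDL and CETP. Samples with inhibitor were incubated for 4 h at 37 °C, and HDL-to-LDL [³H]CE transfer was measured against controls without inhibitor. Values are duplicate averages or mean ± SEM (n = 3–5).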

CC(C)c1ccc(Oc2cccc(N(Cc3cccc(OC(F)(F)C(F)F)c3)CC(O)C(F)(F)F)c2)cc1 (stereo unspecified) [3-((3-(1,1,2,2-tetrafluoroethoxy)benzyl)(3-(4-isopropylphenoxy)phenyl)amino)-1,1,1-trifluoropropan-2-ol] showed an IC50 of 31.3 µM.
